Here are results for 15 molecules from article PMC4301073 (ACS Chemical Biology, 2014).

Values after ≈ are worked out from the molar mass of the structure shown.

The target in data set [1] is T1, HK853 (Thermotoga maritima, UniProt Q9WZV7).
T1 sequence (Q9WZV7 232-489): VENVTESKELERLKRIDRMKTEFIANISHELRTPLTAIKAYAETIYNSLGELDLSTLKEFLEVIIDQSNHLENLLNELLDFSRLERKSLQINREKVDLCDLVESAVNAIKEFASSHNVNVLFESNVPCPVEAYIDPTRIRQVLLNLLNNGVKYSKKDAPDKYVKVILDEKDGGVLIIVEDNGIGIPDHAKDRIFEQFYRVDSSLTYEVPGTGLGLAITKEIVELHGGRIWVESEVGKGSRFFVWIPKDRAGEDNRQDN
Put plainly: Inhibition of HK853 autophosphorylation activity. The data set is classed as biochemical.

The test system of a further data set is E. coli DC2. Put plainly: Broth microdilution antimicrobial testing. The data set is classed as cell-based, Escherichia coli. The conditions noted are these: for MIC: Escherichia coli, DC2, 20 h, read-out: MIC values E. coli DC2. In a few lines: (§1)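 Serial dilutions in Mueller-Hinton Broth 2, inoculated at 5 × 10^5 cfu/mL; wells ≤5% DMSO. Growth, sterility, DMSO and known-antibiotic controls included; inoculum count checked by plating on MHB 2 agar. Incubated 20 h at 37 °C. MIC taken as lowest concentration with no growth visible to unaided eye.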
A general note: Broth dilution looks for growth in wells or tubes with falling amounts of substance.

The subject of a further data set is B. subtilis 3610. Put plainly: Broth microdilution antimicrobial testing. The note with it: for MIC: Bacillus subtilis, 3610, 20 h, read-out: MIC values B. subtilis 3610; for MIC values B. subtilis 3610: n = 2. The data set is classed as cell-based, Bacillus subtilis. In a few lines:
as §1

In the next data set the target is T2, VicK (Streptococcus pneumoniae, UniProt Q8DPL8).
T2 sequence (Q8DPL8 36-449 limits assumed): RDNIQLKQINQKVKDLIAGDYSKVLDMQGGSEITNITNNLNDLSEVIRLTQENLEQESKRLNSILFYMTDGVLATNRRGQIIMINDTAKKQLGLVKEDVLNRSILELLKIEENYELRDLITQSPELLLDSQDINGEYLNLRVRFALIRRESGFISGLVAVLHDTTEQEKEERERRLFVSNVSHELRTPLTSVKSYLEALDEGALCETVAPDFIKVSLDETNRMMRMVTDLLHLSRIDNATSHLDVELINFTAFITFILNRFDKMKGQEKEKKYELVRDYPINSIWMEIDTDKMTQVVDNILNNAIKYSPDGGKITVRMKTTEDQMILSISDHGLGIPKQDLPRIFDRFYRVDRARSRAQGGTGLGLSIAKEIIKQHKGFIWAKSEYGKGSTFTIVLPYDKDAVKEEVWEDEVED
Put plainly: Inhibition of VicK activity. It is filed as biochemical. The gist of the method:
(§2)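 Enzyme (VicK 2 μM; for CheA, 2 μM CheA plus 6 μM CheW) preincubated with test compound 30 min RT, then radioactive ATP mix added. Final: 3 μM ATP [γ-33P] (20 Ci mmol–1), 5% DMSO, 0.1% Triton X-100 in reaction buffer, pH 7.8. Reacted 30 min RT, quenched in SDS loading buffer, run on SDS-PAGE. Radioactive band density normalised to no-inhibitor control; IC50 from four-parameter logistic fit.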

A further data set deals with PhoQ. The note with it: cited from earlier work.
The target in data set [2] is T1, HK853. Put plainly: High-throughput primary FP screen for displacement of ADP-BODIPY. It is filed as binding. The conditions noted are these: 20 μM compound.
Another data set has as its system four HK proteins. The note with it: cited from earlier work.
For data set [3], the target named is T1, HK853. Put plainly: Control FP competition. The data set is classed as binding. In a few lines: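 Competition format: 25 μM HK853 plus 10 nM ADP-BODIPY probe with 0–1000 μM competing nucleotide and 5% (v/v) DMSO, in 50 mM Tris-HCl pH 7.8, 200 mM KCl, 5 mM MgCl2. Incubation and FP read as for binding, in triplicate. FP plotted against log molar competitor; IC50 from four-parameter logistic fit.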

The target of a further data set is T3, CheA (Escherichia coli, UniProt P07363).
T3 sequence (P07363 1-654): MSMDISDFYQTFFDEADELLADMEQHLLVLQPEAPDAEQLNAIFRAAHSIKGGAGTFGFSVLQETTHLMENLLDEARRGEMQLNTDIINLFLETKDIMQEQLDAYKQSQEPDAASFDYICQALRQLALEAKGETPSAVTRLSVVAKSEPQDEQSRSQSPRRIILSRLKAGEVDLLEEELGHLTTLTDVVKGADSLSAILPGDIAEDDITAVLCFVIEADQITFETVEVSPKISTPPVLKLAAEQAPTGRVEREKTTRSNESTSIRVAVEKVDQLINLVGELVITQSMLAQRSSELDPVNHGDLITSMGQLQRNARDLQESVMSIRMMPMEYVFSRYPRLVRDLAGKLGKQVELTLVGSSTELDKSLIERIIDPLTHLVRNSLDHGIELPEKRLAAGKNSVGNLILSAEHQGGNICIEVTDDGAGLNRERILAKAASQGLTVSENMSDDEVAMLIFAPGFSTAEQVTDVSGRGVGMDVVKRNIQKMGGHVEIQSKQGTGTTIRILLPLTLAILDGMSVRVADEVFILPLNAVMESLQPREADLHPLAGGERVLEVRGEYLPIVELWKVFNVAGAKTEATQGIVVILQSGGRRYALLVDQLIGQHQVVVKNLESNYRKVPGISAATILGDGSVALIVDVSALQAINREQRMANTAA
Put plainly: Inhibition of CheA activity. The data set is classed as biochemical. The gist of the method:
as §2

In the next data set the test system is Vero 76 cells. Put plainly: Cytotoxicity testing. The data set is classed as cell-based, African green monkey. The conditions noted are these: DMSO control, n = 2.

What is called IC50 is the concentration at which inhibition is half-maximal. A lower IC50 goes with greater potency in that assay. A word on the MIC: it is the smallest concentration in the dilution series that meets the test's criterion for growth inhibition. As to `O=c1cc(-c2ccc(O)c(O)c2)oc2cc(O)cc(O)c12` [Compound 15, luteolin], the IC50 against HK853 [1] came to 15.1 µM; against VicK, 216 µM. Besides, the results for the MIC with E. coli DC2 and with B. subtilis 3610 were 8 µg/mL (≈ 27.9 µM) and above 128 µg/mL, respectively.

Regarding `O=C(N[C@H](CO)[C@H](O)c1ccc([N+](=O)[O-])cc1)C(Cl)Cl` [chloramphenicol], the minimal inhibitory concentration (MIC) with E. coli DC2 lay within 0.5 to 1 µg/mL (≈ 1.55 to 3.09 µM); in the data set on B. subtilis 3610 it was 2 to 4 µg/mL (≈ 6.19 to 12.4 µM).

`C[C@@H]1C[C@H]2O[C@@H]2/C=C\C=C\C(=O)Cc2c(Cl)c(O)cc(O)c2C(=O)O1` [radicicol]: the “difference in selectivity between Hsp90 and PhoQ” value in the data set on PhoQ is above 30 fold. Moreover, on HK853 [2], the “displacement of ADP-BODIPY (1) in primary screening (HTS)” value (from here on “displacement of ADP-BODIPY”) is given as “failed to displace ADP-BODIPY (1)”.

For `CC1(C)S[C@@H]2[C@H](NC(=O)[C@H](N)c3ccccc3)C(=O)N2[C@H]1C(=O)O` [ampicillin], the MIC in the data set on E. coli DC2 was 0.25 µg/mL (≈ 0.715 µM).

In the case of `N#Cc1c(N)nc2sc(C(=O)Nc3ccc(Br)cc3)c(N)c2c1-c1ccccc1` [TEP, 3,6-diamino-5-cyano-4-phenylthieno[2,3-b]pyridine-2-carboxylic acid (4-bromo-phenyl)-amide], in the data set on four HK proteins, the IC50 values entry is “low micromolar range”.

`Nc1ncnc2nc[nH]c12` [adenine (10), adenine] returned an IC50 on HK853 [1] of 463 µM.

In turn, `Nc1ncnc2c1ncn2[C@@H]1O[C@H](COP(=O)(O)OP(=O)(O)OP(=O)(O)O)[C@@H](O)[C@H]1O` [ATP (2), adenosine triphosphate] yielded an IC50 at HK853 [3] of 23 ± 1.1 µM.

Regarding `Nc1ncnc2c1ncn2[C@@H]1O[C@H](COP(=O)(O)OP(=O)(O)O)[C@@H](O)[C@H]1O` [ADP (3), adenosine diphosphate], the IC50 came out at 2.57 µM on HK853 [1], 21.5 µM at CheA, 4.81 µM at VicK and 27.7 ± 0.9 µM on HK853 [3]. The “increased potency over AMP (9)” value on HK853 [1] (from Table 1 IC50 values of HK inhibition) was “more than 300 fold”.

Regarding `O=c1c(-c2ccc(O)cc2)coc2cc(O)cc(O)c12` [Genistein, genistein], the “inhibition of HK853 activity in follow-up assays” value on HK853 [1] (Supporting Information Table 1, n=1) is given as “slight inhibition”.

As for `COC1=C2C[C@@H](C)C[C@H](OC)[C@H](O)[C@@H](C)/C=C(\C)[C@H](OC(N)=O)[C@@H](OC)/C=C\C=C(/C)C(=O)NC(=CC1=O)C2=O` [geldanamyin], the “displacement of ADP-BODIPY” value on HK853 [2] is “failed to displace ADP-BODIPY (1)”.

With `CN[C@H](CC(C)C)C(=O)N[C@H]1C(=O)N[C@@H](CC(N)=O)C(=O)N[C@H]2C(=O)N[C@H]3C(=O)N[C@H](C(=O)N[C@H](C(=O)O)c4cc(O)cc(O)c4-c4cc3ccc4O)[C@H](O)c3ccc(c(Cl)c3)Oc3cc2cc(c3O[C@@H]2O[C@H](CO)[C@@H](O)[C@H](O)[C@H]2O[C@H]2C[C@](C)(N)[C@H](O)[C@H](C)O2)Oc2ccc(cc2Cl)[C@H]1O` [vancomycin], in the data set with B. subtilis 3610, the MIC was found to be 0.5 µg/mL (≈ 0.345 µM).

Consider `C[S+](C)[O-]` [DMSO, dimethyl sulfoxide], for which, in the data set with E. coli DC2 (DMSO control, n = 2), the “MIC values E. coli DC2” value was 10–20% (v/v). Moreover, in the data set on B. subtilis 3610 (DMSO control), the “MIC values B. subtilis 3610” value is reported as 20% (v/v). Moreover, in the data set with Vero 76 cells, the “CC50 Vero 76 Cells” value is >0.5% (v/v).

On to `C=CCNC1=C2C[C@@H](C)C[C@H](OC)[C@H](O)[C@@H](C)/C=C(\C)[C@H](OC(N)=O)[C@@H](OC)/C=C\C=C(/C)C(=O)NC(=CC1=O)C2=O` [17-AAG], for which the “displacement of ADP-BODIPY” value on HK853 [2] was “failed to displace ADP-BODIPY (1)”.

Turning to `Nc1nc2ccc(OC(F)(F)F)cc2s1` [Compound 12, riluzole], the MIC was determined as 128 µg/mL (≈ 547 µM) with E. coli DC2 and 293 µg/mL (≈ 1250 µM) with B. subtilis 3610. Further, the IC50 against CheA came to 1340 µM; on VicK it was 618 µM.

In the case of penicillin, the “MIC values B. subtilis 3610” value in the data set with B. subtilis 3610 (20 h at 37 °C, lowest concentration that inhibited visible growth) is given as ≤0.06–0.5 μg mL^–1.
